Test results as given in ChEMBL document CHEMBL1132248, “2,4-Diphenyl furan diamidines as novel anti-Pneumocystis carinii pneumonia agents” (J Med Chem, 1999).
Where “and” joins values, the source holds several entries; their conditions need not be identical. Equal entries are not always repeated.

Experiments:
[1] = system: Rattus norvegicus; test: Percentage control of Pneumocystis carinii pneumonia in immunosuppressed rat at 10 uM/Kg/d administered intravenously; type: functional
Procedure, shortened: (§1)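 Immunosuppressed rats with Pneumocystis carinii pneumonia were given test agent intravenously. The read-out was cysts per g of lung tissue, expressed as percent of pooled saline-treated controls (n = 46). Values below 1% of control fall within experimental error.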

[2] = system: Rattus norvegicus; test: Toxicity in immunosuppressed rat after administration of 10 uM/Kg/d; type: organism-based; conditions: in vivo
Procedure, shortened: (§2)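 Immunosuppressed rats with Pneumocystis carinii pneumonia; compounds given intravenously at the daily dose named in each line. Toxicity scored on a five-level scale from 0 to 5+; the paper calls the scores anecdotal rather than definitive. The same study scored lung cysts per gram against pooled saline controls (n = 46).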

[3] = The compound was tested for the increase in thermal melting of d(CGCGAATTCGCG)2.
[4] = system: Nucleic Acid
[5] = system: Rattus norvegicus; test: Percentage control of Pneumocystis carinii pneumonia in immunosuppressed rat at 22 uM/Kg/d administered intravenously; type: functional; procedure, shortened: as §1
[6] = system: Nucleic Acid; remark: listed apart in the source
[7] = system: Rattus norvegicus; test: Percentage control of Pneumocystis carinii pneumonia in immunosuppressed rat at 10 uM/Kg/d administered intravenously.; type: functional; procedure, shortened: as §1
[8] = system: Rattus norvegicus; test: Toxicity in immunosuppressed rat after administration of 10 uM/Kg/d.; type: organism-based; conditions: in vivo; procedure, shortened: as §2
[9] = system: Rattus norvegicus; test: Percentage control of Pneumocystis carinii pneumonia in immunosuppressed rat at 0.25 uM/Kg/d administered intravenously; type: functional; procedure, shortened: as §1
[10] = system: Rattus norvegicus; test: Percentage control of Pneumocystis carinii pneumonia in immunosuppressed rat at 20 uM/Kg/d administered intravenously; type: functional; procedure, shortened: as §1
[11] = system: Rattus norvegicus; test: Percentage control of Pneumocystis carinii pneumonia in immunosuppressed rat at 5 uM/Kg/d administered intravenously; type: functional; procedure, shortened: as §1
[12] = system: Rattus norvegicus; test: Toxicity in immunosuppressed rat after administration of 5 uM/Kg/d; type: organism-based; conditions: in vivo; procedure, shortened: as §2
[13] = system: Rattus norvegicus; test: Toxicity in immunosuppressed rat after administration of 0.2 5 uM/Kg/d; type: organism-based; conditions: in vivo; procedure, shortened: as §2
[14] = system: Rattus norvegicus; test: Toxicity in immunosuppressed rat after administration of 1 uM/kg/day; type: organism-based; conditions: in vivo; procedure, shortened: as §2
[15] = system: Rattus norvegicus; test: Percentage control of Pneumocystis carinii pneumonia in immunosuppressed rat at 1 uM/Kg/d administered intravenously; type: functional; procedure, shortened: as §1
[16] = system: Rattus norvegicus; test: Toxicity in immunosuppressed rat after administration of 1 uM/Kg/d.; type: organism-based; conditions: in vivo; procedure, shortened: as §2

SMILES: Cl.Cl.N=C(N)c1ccc(-c2coc(-c3ccc(C(=N)N)cc3)c2)cc1
- Control [1]: 0.3%
- Toxicity [2]: 0
- ΔTm [3]: 9.1
- ΔTm [4]: 19

SMILES: N=C(N)c1ccc(OCCCCCOc2ccc(C(=N)N)cc2)cc1 [PENTAMIDINE]
- Control [5]: 2.3%
- ΔTm [3]: 4.8
- ΔTm [6]: 12.6

SMILES: Cl.Cl.N=C(NC1CC1)c1ccc(-c2coc(-c3ccc(C(=N)NC4CC4)cc3)c2)cc1
- Control [7]: 0.01%
- Toxicity [8]: 0
- ΔTm [3]: 10.9
- ΔTm [4]: 23.2

SMILES: CC(C)C/N=C(/N)c1ccc(-c2coc(-c3ccc(/C(N)=N\CC(C)C)cc3)c2)cc1
- ΔTm [3]: 9.3
- ΔTm [4]: 20.4

SMILES: Cc1oc(-c2ccc(/C(N)=N\C(C)C)cc2)c(C)c1-c1ccc(/C(N)=N\C(C)C)cc1.Cl.Cl
- Control [1]: 24.43%
- Toxicity [8]: 0
- ΔTm [3]: 5.4
- ΔTm [4]: 12.5

SMILES: c1cc(-c2coc(-c3ccc(C4=NCCN4)cc3)c2)ccc1C1=NCCN1
- ΔTm [3]: 7.2
- ΔTm [4]: 16.8

SMILES: Cc1oc(-c2ccc(C(=N)N)cc2)c(C)c1-c1ccc(C(=N)N)cc1.Cl.Cl
- Control [1]: 0.89%
- ΔTm [3]: 6.5
- ΔTm [4]: 17

SMILES: CC(C)/N=C(/N)c1ccc(-c2coc(-c3ccc(/C(N)=N\C(C)C)cc3)c2)cc1.Cl.Cl
- Control [9]: 110.5%
- Control [1]: 0.04% and 0.08%
- Control [10]: 0%
- Control [11]: 0.08%
- Toxicity [12]: 0
- Toxicity [13]: 0
- Toxicity [2]: 0
- Toxicity [14]: 0
- ΔTm [3]: 10.9
- ΔTm [4]: 17.6

SMILES: Cl.Cl.N=C(NC1CCCC1)c1ccc(-c2coc(-c3ccc(C(=N)NC4CCCC4)cc3)c2)cc1
- Control [15]: 1.79%
- Control [1]: 0.16%
- Toxicity [16]: 0
- Toxicity [8]: 0
- ΔTm [3]: 13.6
- ΔTm [4]: 20.4
